A selection: hits, their analogues and other compounds. The true share with any hit is near 2.3%.
TRPC4 potent = TRPC4 (mouse) allosteric potentiation | HEK293 TRPC4beta/mu-opioid, DAMGO EC20, Fluo-4 Ca2+ flux; stronger effect = higher value | AID 2227 | 310,000 tested, 0.42% active | B-score at 10 µM;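 active = B-score of calcium response area above 5 SD of library B-scores, with initial fluorescence ratio within 5 SD of library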;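 note: B-score of integrated fluorescence ratio over time as area under calcium response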
TRPC4 act = opens the mouse TRPC4 cation channel | 310,000 tested, 0.49% active | Q9QUQ5 | B-score at 10 µM | HEK293 TRPC4beta/mu-opioid, Fluo4 calcium fluorescence; stronger effect = higher value;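 active = B-score above 5 SD of library B-scores, and initial fluorescence ratio not above library mean plus 5 SD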;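 note: positive B-score marks a calcium rise read as TRPC4 activation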
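Assay system – TRPC4beta and mu-opioid receptor HEK293 stable cells · Measured by – Fluo4 fluorescence, kinetic · Schedule – dye loading 45 min room temperature, 110 s kinetic read · Read-out – B-scored integrated calcium fluorescence ratio · Controls – buffer and maximal DAMGO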
TRPC4 block = inhibitors of mouse TRPC4 channel; B-score at 10 µM; AID 2247; Q9QUQ5; HEK293 TRPC4beta/mu-opioid, DAMGO-evoked Fluo4 calcium flux; stronger effect = lower value; 300,000 tested, 0.39% active;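 active = B-score over 3 SD under the library average, no early fluorescence shift, positive overall ratio signal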
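Assay system: TRPC4beta/mu-opioid receptor HEK293 cell line; compound dosing: single concentration per test compound; detection: Fluo4 Ca2+ flux fluorescence; evaluation: per-well B score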
TRPC6 act = mouse TRPC6 channel activation; HEK293-TRPC6 membrane potential dye fluorescence; stronger effect = higher value; B-score at 10 µM; Q61143; 310,000 tested, 0.13% active; AID 2550;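 active = B-score of the integrated fluorescence ratio above library mean plus 3 SD, and starting fluorescence ratio within library mean plus 5 SD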;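 note: higher score means more depolarization so channel activation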
Target sequence (Q61143 whole entry, looked up): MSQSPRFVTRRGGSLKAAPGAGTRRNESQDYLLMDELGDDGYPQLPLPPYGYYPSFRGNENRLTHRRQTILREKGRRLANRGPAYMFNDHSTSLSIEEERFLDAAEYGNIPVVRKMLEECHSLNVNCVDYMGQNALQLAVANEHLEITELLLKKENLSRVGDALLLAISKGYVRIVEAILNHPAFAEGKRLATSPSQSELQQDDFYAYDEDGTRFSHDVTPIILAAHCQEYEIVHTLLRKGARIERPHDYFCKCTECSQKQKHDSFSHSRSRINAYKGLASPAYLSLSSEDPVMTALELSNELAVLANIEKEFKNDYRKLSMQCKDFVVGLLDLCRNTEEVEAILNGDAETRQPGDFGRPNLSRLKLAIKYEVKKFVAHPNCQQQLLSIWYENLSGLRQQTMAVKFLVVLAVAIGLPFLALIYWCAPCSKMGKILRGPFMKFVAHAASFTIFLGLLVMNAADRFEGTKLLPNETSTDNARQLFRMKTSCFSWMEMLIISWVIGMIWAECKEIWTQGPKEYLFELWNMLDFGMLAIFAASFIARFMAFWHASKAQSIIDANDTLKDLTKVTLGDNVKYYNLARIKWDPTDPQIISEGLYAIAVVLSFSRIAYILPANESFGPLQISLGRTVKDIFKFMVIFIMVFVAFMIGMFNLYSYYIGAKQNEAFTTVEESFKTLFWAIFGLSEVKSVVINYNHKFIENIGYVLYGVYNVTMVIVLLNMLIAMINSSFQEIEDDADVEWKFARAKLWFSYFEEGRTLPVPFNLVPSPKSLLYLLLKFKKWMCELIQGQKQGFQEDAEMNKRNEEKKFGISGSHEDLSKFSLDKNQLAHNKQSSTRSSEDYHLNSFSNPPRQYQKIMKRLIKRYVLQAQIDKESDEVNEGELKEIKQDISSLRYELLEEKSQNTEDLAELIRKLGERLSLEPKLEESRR
TRPC6 inhibitor = mouse TRPC6 channel inhibition. Q61143. HEK293-TRPC6, membrane potential dye, ACh-evoked depolarization; stronger effect = lower value. B-score at 10 µM. 310,000 tested, 1.1% active. AID 2553;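 active = B-score under library mean minus 3 SD, initial fluorescence not abnormally high, positive integrated signal ratio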;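 note: B-score derived from integrated fluorescence ratio over the kinetic read; more negative B-score means stronger inhibition of depolarization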
TRPC4 sel inh 2 = second selectivity test of TRPC6 inhibitors: effect on mouse TRPC4. shares compounds with TRPC6 inhibitor. HEK293 TRPC4/MOR, membrane potential dye fluorescence; channel activated by saturating DAMGO dose. inhibition, % at 10 µM. 920 tested, 42% active. AID 2776;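 active = compounds whose fluorescence signal differed from control wells by over 3 SD, either direction, in both duplicate plates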
TRPC4 spec = tests whether TRPC6 inhibitors also affect mouse TRPC4; shares compounds with TRPC6 inhibitor; HEK293 TRPC4/mu-opioid, membrane potential fluorescence; activity change, negative = inhibition, % at 10 µM; 920 tested, 61% active; AID 2777;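 active = rise or fall in signal beyond 3 SD of buffer-only wells in both replicate plates, either sign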;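 note: integrated kinetic ratio of fluorescence range over baseline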
HEK293 MPD ctr 2-1 = second counter-screen for TRPC6 inhibitors: parental HEK293 cells; 920 tested, 31% active; shares compounds with TRPC6 inhibitor; signal change vs control, % at 10 µM; parental HEK293 membrane potential dye fluorescence; maximal acetylcholine challenge after compound addition;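 active = membrane potential signal moving either way by over 3 SD of the maximum-effect control, in both duplicate plates, meaning non-specific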
HEK293 MPD ctr-1 = checks TRPC6 inhibitor effects in parental HEK293 cells; 920 tested, 60% active; membrane potential signal change, % at 10 µM; shares compounds with TRPC6 inhibitor; parental HEK293 membrane potential dye fluorescence;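 active = membrane potential signal shifting up or down by more than 3 SD of buffer-only wells, on both duplicate plates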
HEK293 MPD ctr-2 = counter-screen for TRPC6 modulators: effect in parental HEK293 cells | shares compounds with TRPC6 inhibitor | AID 488924 | membrane potential signal change, % at 10 µM | 2,400 tested, 51% active | membrane potential dye fluorescence;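 active = membrane potential signal moves up or down beyond 5 SD from buffer-only wells, on both duplicate plates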
HEK293 MPD ctr 2-2 = parental HEK293 nonspecific activity of TRPC6 modulators, second screen. shares compounds with TRPC6 inhibitor. membrane potential dye fluorescence; after compound, maximal acetylcholine stimulation. inhibition, % at 10 µM. 2,400 tested, 14% active. AID 488926;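 active = membrane potential signal drops by more than 5 SD from the mean control signal, in both duplicate plates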;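 note: plate controls were acetylcholine ECmax control wells for no effect and buffer only wells for full effect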
TRPC4 ctr mod = selectivity of TRPC6 modulators against mouse TRPC4. 2,400 tested, 69% active. shares compounds with TRPC6 inhibitor. HEK293 TRPC4/mu-opioid, membrane potential fluorescence. percent change from control (negative = decrease, positive = increase), % at 10 µM;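 active = membrane potential signal moved up or down beyond 5 SD of buffer control wells, in both duplicate plates, actives on both sides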;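 note: plate controls were assay buffer wells for no effect and DAMGO maximal-effect wells for full effect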
TRPC4/MOR inh 2 = second selectivity test of TRPC6 modulators against mouse TRPC4 | shares compounds with TRPC6 inhibitor | HEK293 TRPC4/mu-opioid, membrane potential dye fluorescence; stimulated with maximal-effect DAMGO | inhibition, % at 10 µM | 2,400 tested, 55% active;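 active = drop in membrane potential signal beyond 5 SD of the control wells in both duplicate plates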;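 note: TRPC4 counter screen for TRPC6 hits run under conditions tuned for TRPC6 not TRPC4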
TRPC6 inh conf = confirmation of mouse TRPC6 inhibitors. HEK293-TRPC6, membrane potential dye, ACh-evoked depolarization. shares compounds with TRPC6 inhibitor. 3,300 tested, 43% active. inhibition, % at 10 µM;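 active = fluorescence ratio falls more than 5 SD below the full-stimulation control mean, in both duplicate runs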;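 note: integrated fluorescence ratio of peak minus minimum over baseline after agonist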
TRPC6 act conf = confirmation of mouse TRPC6 activators | 2,800 tested, 11% active | shares compounds with TRPC6 inhibitor | activation, % at 10 µM | HEK293-TRPC6 membrane potential dye fluorescence, FDSS;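 active = ratio signal rise beyond 5 SD above unstimulated control wells' mean, seen in both duplicate runs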;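 note: plate controls were buffer EC0 wells for no effect and acetylcholine ECmax response for full effect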
Active calls of the source: *.

COCCCNCCCCOc1c(Cl)cc(C)cc1Br was read as TRPC4 potent inactive, TRPC4 act inactive, TRPC4 block inactive, TRPC6 act inactive and TRPC6 inhibitor inactive.
Screening O=C(Nc1cc(S(=O)(=O)N2CCOCC2)ccc1N1CCOCC1)c1cnccn1 returned TRPC4 potent inactive, TRPC4 act inactive, TRPC4 block inactive, TRPC6 act inactive and TRPC6 inhibitor inactive.
`O=C(NCc1ccco1)c1cc2cc3ccc(Cl)cc3nc2o1` gave TRPC4 potent inactive, TRPC4 act inactive, TRPC4 block inactive, TRPC6 act inactive and TRPC6 inhibitor inactive.
Screening CC[n+]1c(/C=C(/C)SC)sc2ccccc21 returned TRPC4 potent inactive, TRPC4 act inactive, TRPC4 block inactive, TRPC6 act inactive, TRPC6 inhibitor -7.5*, HEK293 MPD ctr-2 -275%*, HEK293 MPD ctr 2-2 82%*, TRPC4 ctr mod -48%*, TRPC4/MOR inh 2 52%*, TRPC6 inh conf 67%* and TRPC6 act conf inactive.
`Cc1cc(N=Nc2ccccc2)c(NCC(O)C(O)C(O)CO)cc1C` (centres undefined) gave TRPC4 potent inactive, TRPC4 act inactive, TRPC4 block inactive, TRPC6 act inactive, TRPC6 inhibitor -8.1*, TRPC4 sel inh 2 32%*, TRPC4 spec -30%*, HEK293 MPD ctr 2-1 inactive, HEK293 MPD ctr-1 -542%*, TRPC6 inh conf 80%* and TRPC6 act conf inactive.
Screening CC(=O)N(Cc1ccc(F)cc1)C1=C(NCCc2ccccc2)C(=O)c2ccccc2C1=O returned TRPC4 potent inactive, TRPC4 act inactive, TRPC4 block inactive, TRPC6 act inactive, TRPC6 inhibitor -11*, TRPC4 sel inh 2 inactive, TRPC4 spec -11%*, HEK293 MPD ctr 2-1 inactive, HEK293 MPD ctr-1 -182%*, TRPC6 inh conf inactive and TRPC6 act conf inactive.
`CC1(C)c2[nH]c3ccccc3c2C[C@@H]2C(=O)N(c3ccc(F)cc3F)C(=O)N21` gave TRPC4 potent inactive, TRPC4 act inactive, TRPC4 block inactive, TRPC6 act inactive and TRPC6 inhibitor inactive.
Screening CC(C)(C)NC(=O)Cn1nnc(-c2ccccc2NC(=O)c2cnccn2)n1 returned TRPC4 potent inactive, TRPC4 act inactive, TRPC4 block inactive, TRPC6 act 13*, TRPC6 inhibitor -7.1*, HEK293 MPD ctr-2 inactive, HEK293 MPD ctr 2-2 inactive, TRPC4 ctr mod 20%*, TRPC4/MOR inh 2 inactive, TRPC6 inh conf inactive and TRPC6 act conf 72%*.
Screening CCOC(=O)N1CCN(C(=O)Cn2nc(-c3ccc(Cl)cc3)ccc2=O)CC1 returned TRPC4 potent inactive, TRPC4 act inactive, TRPC4 block inactive, TRPC6 act inactive, TRPC6 inhibitor -6.8*, TRPC4 sel inh 2 inactive, TRPC4 spec 0.5%*, HEK293 MPD ctr 2-1 inactive, HEK293 MPD ctr-1 2.3%* and TRPC6 inh conf 57%*.
For CC(C)(C)OC(=O)N1CCC(c2cc(=O)n3[nH]cc(C(=O)Nc4ccc(F)c(Cl)c4)c3n2)CC1 the results were TRPC4 potent inactive, TRPC4 act inactive, TRPC4 block inactive, TRPC6 act inactive and TRPC6 inhibitor inactive.
For O=[N+]([O-])c1ccc(C[n+]2cccc3c4ccccc4ccc32)cc1 the results were TRPC4 potent inactive, TRPC4 act inactive, TRPC4 block inactive, TRPC6 act inactive, TRPC6 inhibitor -6*, HEK293 MPD ctr-2 -434%*, HEK293 MPD ctr 2-2 inactive, TRPC4 ctr mod -61%*, TRPC4/MOR inh 2 64%*, TRPC6 inh conf 51%* and TRPC6 act conf inactive.
CCN(CC)C(=O)NC1CC2CCCC(C1)N2Cc1ccccc1 (centres undefined) was read as TRPC4 potent inactive, TRPC4 act inactive, TRPC4 block inactive, TRPC6 act inactive and TRPC6 inhibitor inactive.
CCOC(=O)C1CCCN(C(=O)c2sc3nc(C)nc(N(CC)CC)c3c2C)C1 (centres undefined) was read as TRPC4 potent inactive, TRPC4 act inactive, TRPC4 block inactive, TRPC6 act inactive, TRPC6 inhibitor -5.2*, HEK293 MPD ctr-2 110%*, HEK293 MPD ctr 2-2 inactive, TRPC4 ctr mod 22%*, TRPC4/MOR inh 2 36%* and TRPC6 inh conf 38%*.
Cc1ccc(OCC(=O)N2CCCCCCC2)cc1 was read as TRPC4 potent inactive, TRPC4 act inactive, TRPC4 block inactive, TRPC6 act inactive and TRPC6 inhibitor inactive.
For Cc1nc2scc(C)n2c(=O)c1S(=O)(=O)N1CCN(c2cccc(C(F)(F)F)c2)CC1 the results were TRPC4 potent inactive, TRPC4 act inactive, TRPC4 block inactive, TRPC6 act inactive and TRPC6 inhibitor inactive.
Screening Cc1ccc2nc(N=C(N)N)nc(C)c2c1 returned TRPC4 potent inactive, TRPC4 act inactive, TRPC4 block inactive, TRPC6 act inactive, TRPC6 inhibitor -9.4*, HEK293 MPD ctr-2 -196%*, HEK293 MPD ctr 2-2 inactive, TRPC4 ctr mod -36%*, TRPC4/MOR inh 2 64%*, TRPC6 inh conf 37%* and TRPC6 act conf inactive.

Screens: PubChem, Johns Hopkins Ion Channel Center
